KCNQ1 inh: blocks the human KCNQ1 potassium channel; P51787; CHO-K1 KCNQ1, FluxOR thallium flux fluorescence; stronger effect = higher value; B-score at 10 µM; hit rate 1.3% among 310,000;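 active means compounds whose thallium flux B-score, printed positive for inhibition, exceeds three library SD while starting fluorescence stays within three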;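 further: channel opened by potassium depolarization with thallium stimulus after 20 min compound exposure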
KCNK9 inh: inhibitors of human KCNK9 two-pore domain potassium channel; Q9NPC2; HEK293 KCNK9, FluxOR thallium flux fluorescence; stronger effect = lower value; B-score at 10 µM; hit rate 1.2% among 310,000;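 active means ratio B-score over 3 SD below the library mean, with starting fluorescence within 5 SD of its mean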;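 further: negative B-score means less thallium flux so channel inhibition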
hERG protect: hERG (human) protection from proarrhythmic block; Q12809; CHO-hERG, FluxOR thallium flux, dofetilide IC70 present; activation (rescue from dofetilide block), less the hit threshold, % at 10 µM; hit rate 0.51% among 310,000; AID 1511;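 active means activation above the mean of controls blocked by dofetilide plus 5 SD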;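 further: thallium influx through hERG after potassium depolarization seen as dye fluorescence rise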
KCNQ1 pot: potentiators or activators of human KCNQ1 potassium channel | P51787 | CHO-K1 KCNQ1, thallium flux FluxOR fluorescence; stronger effect = higher value | B-score at 10 µM | hit rate 0.35% among 310,000;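 active means fluorescence ratio B-score, a plate-corrected score, at least three library SD, with initial intensity B-score within 5 SD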
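assay system = KCNQ1-transfected CHO-K1 cells | medium = assay buffer with matched DMSO | probe or stimulus = depolarizing K+/Tl+ stimulus, K2SO4 and Tl2SO4 each 12.5 mM in 5x stock | dosing = single dose | incubation = dye 90 min, compound 20 min, room temperature | detection = kinetic FluxOR fluorescence, 10 s baseline plus 110 s post-stimulus | evaluation = ratio B score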
KCNK3 inh: human KCNK3 channel inhibition, primary screen | O14649 | CHO-KCNK3 thallium flux, FluxOR fluorescence; stronger effect = lower value | B-score at 10 µM | hit rate 0.84% among 340,000 | AID 602410;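 active means B-score under library mean minus 4 SD, starting fluorescence ratio at most library mean plus 5 SD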;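 further: more negative B-score means stronger inhibition of thallium flux through KCNK3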
Kir21 block: Kir2.1 (mouse) channel inhibition; P35561; HEK293-Kir2.1, FluxOR thallium flux fluorescence; stronger effect = lower value; B-score at 10 µM; hit rate 0.85% among 310,000; AID 1672;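 active means fluorescence ratio B-score at or below minus 3 SD of library scores, with starting-brightness B-score within 2 SD, cut at about -4.2 in these data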;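 further: channel flux triggered by added potassium and thallium sulfate stimulus; B-score of peak minus minimum fluorescence over baseline after thallium stimulus; more negative B-score means stronger Kir2.1 block with less thallium influx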
Target sequence (P35561 whole entry, looked up): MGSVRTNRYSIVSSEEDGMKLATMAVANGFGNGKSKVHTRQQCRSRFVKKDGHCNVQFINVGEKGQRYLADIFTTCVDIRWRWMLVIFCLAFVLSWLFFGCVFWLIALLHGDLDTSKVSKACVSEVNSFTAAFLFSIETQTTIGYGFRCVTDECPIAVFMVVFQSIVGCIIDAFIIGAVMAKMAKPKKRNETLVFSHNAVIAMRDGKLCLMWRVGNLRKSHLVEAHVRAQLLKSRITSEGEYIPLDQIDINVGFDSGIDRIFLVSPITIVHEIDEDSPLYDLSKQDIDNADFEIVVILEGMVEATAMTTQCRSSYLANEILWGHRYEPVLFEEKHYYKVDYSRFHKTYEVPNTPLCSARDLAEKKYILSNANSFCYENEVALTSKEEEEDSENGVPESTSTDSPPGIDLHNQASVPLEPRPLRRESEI
KCNK3 inh conf: confirmation of human KCNK3 two-pore domain potassium channel inhibitors; hit rate 99% among 2,400; AID 651638; CHO-KCNK3 thallium flux, FluxOR fluorescence; 0% buffer, 100% carvedilol maximal block; ratio percent of control, % at 10 µM; shares compounds with KCNK3 inh;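 active means ratio percent of control, averaged over triplicates, above buffer control mean plus 5 SD, cut at about 64% in these data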;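 further: ratio is the fluorescence rise from min to max over baseline after thallium stimulus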
KCNK3 uninduced: KCNK3 inhibitor counter-screen hit in non-induced cells. thallium flux ratio (lower = more inhibition) at 10 µM. non-induced KCNK3 parental cells, FluxOR thallium flux; stronger effect = lower value. hit rate 40% among 2,400. shares compounds with KCNK3 inh. AID 651747;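 active means thallium flux ratio, averaged over three wells, more than 5 SD below the buffer control mean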;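 further: host cells are CHO cells without KCNK3 induction; ratio is peak minus trough fluorescence over baseline then normalized to buffer controls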
* hit, by the source's call. Compounds with a hit are over-represented: about 3.8% of the library has one in this group of screens.

How did O=C(Nc1cccc(-c2nc3ccccc3[nH]2)c1)c1ccccn1 do in these assays?
KCNQ1 inh: inactive; KCNK9 inh: -7.07*; hERG protect: -10.4; KCNQ1 pot: inactive; KCNK3 inh: -12.6*; Kir21 block: 1.79; KCNK3 inh conf: 108.7*; KCNK3 uninduced: inactive

Results for CCOC(=O)/C(C#N)=C/c1c(N2CCN(c3ccc(OC)cc3)CC2)nc2c(C)cccn2c1=O ?
KCNQ1 inh: inactive; KCNK9 inh: inactive; hERG protect: -7.9; KCNQ1 pot: inactive; KCNK3 inh: -12*; Kir21 block: -0.02; KCNK3 inh conf: 83.0*; KCNK3 uninduced: 0.152*

How did COc1ccc(Cl)cc1NC(=O)CN(C)CC(=O)Nc1ccccc1-c1ccccc1 do in these assays?
KCNQ1 inh: inactive; KCNK9 inh: inactive; hERG protect: -0.2; KCNQ1 pot: inactive; KCNK3 inh: -9.71*; Kir21 block: 1.55; KCNK3 inh conf: 99.0*; KCNK3 uninduced: inactive

Results for O=C(CSc1nc2ccc(NC(=O)CSc3nnnn3-c3ccccc3)cc2s1)Nc1ccccc1 ?
KCNQ1 inh: inactive; KCNK9 inh: inactive; hERG protect: -0.4; KCNQ1 pot: inactive; KCNK3 inh: inactive; Kir21 block: 1.16

What do the screens show for `CN1CCN(C(=O)c2ccc(OCCOc3ccccc3)cc2)CC1`?
KCNQ1 inh: inactive; KCNK9 inh: inactive; hERG protect: -7.6; KCNQ1 pot: inactive; KCNK3 inh: inactive; Kir21 block: 0

How did COc1ccccc1OC(C)C(=O)N(Cc1ccco1)C1CCS(=O)(=O)C1 (centres undefined) do in these assays?
KCNQ1 inh: inactive; KCNK9 inh: inactive; hERG protect: -9.0; KCNQ1 pot: inactive; KCNK3 inh: inactive; Kir21 block: 1.13

How did CCNC(=S)N1CCc2cc(OC)c(OC)cc2C1COc1ccc(F)cc1 (centres undefined) do in these assays?
KCNQ1 inh: inactive; KCNK9 inh: inactive; hERG protect: -10.0; KCNQ1 pot: inactive; KCNK3 inh: -8.71*; Kir21 block: 0.58; KCNK3 inh conf: 102.0*; KCNK3 uninduced: inactive

Results for COc1cccc(CN(C)Cc2cc(=O)oc3c(C)c(C)ccc23)c1 ?
KCNQ1 inh: inactive; KCNK9 inh: inactive; hERG protect: -9.8; KCNQ1 pot: inactive; KCNK3 inh: -10.7*; Kir21 block: 1.32; KCNK3 inh conf: 124.7*; KCNK3 uninduced: 0.144*

Results for Cc1cc(C)n2cc(CSCc3ccco3)nc2n1 ?
KCNQ1 inh: inactive; KCNK9 inh: inactive; hERG protect: -3.4; KCNQ1 pot: inactive; KCNK3 inh: -16.8*; Kir21 block: -0.17; KCNK3 inh conf: 77.7*; KCNK3 uninduced: inactive

How did O=C(Cc1cccs1)Nc1ccc(-c2nnc(-c3ccccc3)o2)cc1 do in these assays?
KCNQ1 inh: inactive; KCNK9 inh: inactive; hERG protect: -0.7; KCNQ1 pot: inactive; KCNK3 inh: inactive; Kir21 block: 0

How did COc1ccc(Cl)cc1NC(=S)Nc1cccc(C)c1 do in these assays?
KCNQ1 inh: inactive; KCNK9 inh: inactive; hERG protect: -5.2; KCNQ1 pot: inactive; KCNK3 inh: -9.38*; Kir21 block: 1.16; KCNK3 inh conf: 105.0*; KCNK3 uninduced: inactive

What do the screens show for `CC(=O)NCc1ccc(S(=O)(=O)NC(C(=O)O)C(C)C)cc1` (centres undefined)?
KCNQ1 inh: inactive; KCNK9 inh: inactive; hERG protect: -17.2; KCNQ1 pot: inactive; KCNK3 inh: inactive; Kir21 block: -0.54

Results for Cn1nc(C(F)(F)F)c(/C=N/OC(=O)c2ccccc2)c1Sc1ccc(Cl)cc1 ?
KCNQ1 inh: inactive; KCNK9 inh: inactive; hERG protect: -7.6; KCNQ1 pot: inactive; KCNK3 inh: inactive; Kir21 block: 0.72

Results for CCc1ccc2c(CN(C)Cc3ccc(OC(F)F)c(OC)c3)cc(=O)oc2c1 ?
KCNQ1 inh: inactive; KCNK9 inh: inactive; hERG protect: -4.5; KCNQ1 pot: inactive; KCNK3 inh: -15.8*; Kir21 block: 2.37; KCNK3 inh conf: 128.0*; KCNK3 uninduced: 0.146*

What do the screens show for `CC(C)CC(=O)Nc1cccc(-c2nc3ccccc3[nH]2)c1`?
KCNQ1 inh: inactive; KCNK9 inh: inactive; hERG protect: -19.8; KCNQ1 pot: inactive; KCNK3 inh: -10.7*; Kir21 block: 0.42; KCNK3 inh conf: 124.0*; KCNK3 uninduced: 0.119*

How did CC(=O)Oc1c(S(=O)(=O)c2ccccc2)c(C)nn1C(C)(C)C do in these assays?
KCNQ1 inh: inactive; KCNK9 inh: inactive; hERG protect: -9.2; KCNQ1 pot: inactive; KCNK3 inh: inactive; Kir21 block: -1.53

What do the screens show for `CCOC(=O)C1CCCN(C(=O)c2cc(-c3ccc(C)cc3)nc3ccccc23)C1` (centres undefined)?
KCNQ1 inh: inactive; KCNK9 inh: inactive; hERG protect: -30.8; KCNQ1 pot: inactive; KCNK3 inh: -9.71*; Kir21 block: 0.91; KCNK3 inh conf: 107.7*; KCNK3 uninduced: inactive

What do the screens show for `C=CCn1c(SCc2c(C)noc2C)nc2ccccc2c1=O`?
KCNQ1 inh: inactive; KCNK9 inh: inactive; hERG protect: -12.1; KCNQ1 pot: inactive; KCNK3 inh: inactive; Kir21 block: 0

How did Cc1ccnc2nc(C(=O)OCC(=O)N(CC(C)C)C3CCS(=O)(=O)C3)nn12 (centres undefined) do in these assays?
KCNK3 inh: inactive

Results for Cc1cccc(CCNC(=O)c2cccc3c2C(=O)N(C2CCCCC2)C3)c1 ?
KCNQ1 inh: inactive; KCNK9 inh: inactive; hERG protect: -16.1; KCNQ1 pot: inactive; KCNK3 inh: inactive; Kir21 block: 0.03

Results for Cc1ccc(/C=C2/C(=O)ON=C2c2ccccc2)o1 ?
KCNQ1 inh: inactive; KCNK9 inh: inactive; hERG protect: -11.4; KCNQ1 pot: inactive; KCNK3 inh: -10*; Kir21 block: -5.87*; KCNK3 inh conf: 122.0*; KCNK3 uninduced: inactive

How did Cc1ccc(S(=O)(=O)N2CCCCC2)cc1NC(=O)c1ccncc1 do in these assays?
KCNK3 inh: inactive

How did COc1ccc2cc(C(=O)/C=C/c3cc(OC)c(O)c(OC)c3)ccc2c1 do in these assays?
KCNQ1 inh: inactive; KCNK9 inh: inactive; hERG protect: -11.2; KCNQ1 pot: inactive; KCNK3 inh: -9.76*; Kir21 block: -0.32; KCNK3 inh conf: 131.3*; KCNK3 uninduced: 0.13*

How did Cc1ccccc1-n1nnnc1SCc1ncc(-c2ccccc2)o1 do in these assays?
KCNQ1 inh: inactive; KCNK9 inh: inactive; hERG protect: -12.9; KCNQ1 pot: inactive; KCNK3 inh: -9.41*; Kir21 block: -2.58; KCNK3 inh conf: 99.0*; KCNK3 uninduced: inactive

Bioassay records (PubChem)
